Source: ChEMBL document CHEMBL3621107, “Ring fusion strategy for synthesis and lead optimization of sulfur-substituted anthra[1,2-c][1,2,5]thiadiazole-6,11-dione derivatives as promising scaffold of antitumor agents” (Eur J Med Chem, 2015)

Legend:
Type in all cases: functional
[1] = test system: K562; assay: Cytotoxicity against human K562 cells after 48 hrs by SRB assay; settings: K562, 48 h
Outline: (§1)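 NCI-60 human tumour cell panel screen, second stage, run by the NCI Developmental Therapeutics Program. Compounds were tested at five concentrations (0.01, 0.1, 1, 10 and 100 μM). Percentage growth was plotted against log10 concentration for each cell line. GI50, TGI and LC50 were taken from these dose-response curves.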

[2] = test system: RPMI-8226; assay: Cytotoxicity against human RPMI8226 cells after 48 hrs by SRB assay; settings: RPMI-8226, 48 h
Outline: (§2)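 Second-stage NCI-60 panel run by the NCI Developmental Therapeutics Program, covering nine tumour subpanels. Five concentrations were tested: 0.01, 0.1, 1, 10 and 100 μM. Percentage growth at each level was plotted against log10 drug concentration. GI50, TGI and LC50 were read from these dose-response curves. Subpanel MID values were divided into the full-panel MID to give selectivity ratios.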

[3] = test system: SR; assay: Cytotoxicity against human SR cells after 48 hrs by SRB assay
Outline: (§3)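 NCI-60 five-dose study run by NCI DTP at 0.01, 0.1, 1, 10 and 100 µM. Percentage growth at each level was plotted against log10 concentration for each line, and GI50, TGI and LC50 were read from the dose-response curves.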

[4] = test system: NCI-H322M; assay: Cytotoxicity against human NCI-H322M cells after 48 hrs by SRB assay; outline: as §2
[5] = test system: NCI-H460; assay: Cytotoxicity against human NCI-H460 cells after 48 hrs by SRB assay; settings: NCI-H460, 48 h; outline: as §2
[6] = test system: HCT-116; assay: Cytotoxicity against human HCT116 cells after 48 hrs by SRB assay; settings: HCT-116, 48 h; outline: as §1
[7] = test system: HCT-15; assay: Cytotoxicity against human HCT15 cells after 48 hrs by SRB assay; settings: HCT-15, 48 h; outline: as §1
[8] = test system: HT-29; assay: Cytotoxicity against human HT-29 cells after 48 hrs by SRB assay; settings: HT-29, 48 h; outline: as §1
[9] = test system: SNB-19; assay: Cytotoxicity against human SNB19 cells after 48 hrs by SRB assay; settings: SNB-19, 48 h; outline: as §2
[10] = test system: U-251; assay: Cytotoxicity against human U251 cells after 48 hrs by SRB assay; settings: U-251, 48 h; outline: as §3
[11] = test system: LOX IMVI; assay: Cytotoxicity against human LOXIMVI cells after 48 hrs by SRB assay; outline: as §1
[12] = test system: Malme-3M; assay: Cytotoxicity against human MALME-3M cells after 48 hrs by SRB assay; outline: as §1
[13] = test system: M14; assay: Cytotoxicity against human M14 cells after 48 hrs by SRB assay; settings: M14, 48 h; outline: as §1
[14] = test system: MDA-MB-435; assay: Cytotoxicity against human MDA-MB-435 cells after 48 hrs by SRB assay; settings: MDA-MB-435, 48 h; outline: as §2
[15] = test system: SK-MEL-2; assay: Cytotoxicity against human SK-MEL-2 cells after 48 hrs by SRB assay; settings: SK-MEL-2, 48 h; outline: as §2
[16] = test system: SK-MEL-28; assay: Cytotoxicity against human SK-MEL-28 cells after 48 hrs by SRB assay; settings: SK-MEL-28, 48 h; outline: as §2
[17] = test system: OVCAR-4; assay: Cytotoxicity against human OVCAR4 cells after 48 hrs by SRB assay; settings: OVCAR-4, 48 h; outline: as §2
[18] = test system: OVCAR-5; assay: Cytotoxicity against human OVCAR5 cells after 48 hrs by SRB assay; settings: OVCAR-5, 48 h; outline: as §2
[19] = test system: OVCAR-8; assay: Cytotoxicity against human OVCAR8 cells after 48 hrs by SRB assay; settings: OVCAR-8, 48 h; outline: as §2
[20] = test system: NCI/ADR-RES; assay: Cytotoxicity against human NCI/ADR-RES cells after 48 hrs by SRB assay; outline: as §2
[21] = test system: 786-0; assay: Cytotoxicity against human 786-0 cells after 48 hrs by SRB assay; settings: 786-0, 48 h; outline: as §1
[22] = test system: ACHN; assay: Cytotoxicity against human ACHN cells after 48 hrs by SRB assay; outline: as §1
[23] = Cytotoxicity against human Hs578T cells after 48 hrs by SRB assay; settings: Hs-578T; outline: as §1
[24] = test system: BT-549; assay: Cytotoxicity against human BT549 cells after 48 hrs by SRB assay; settings: BT-549, 48 h; outline: as §1
[25] = test system: MDA-MB-468; assay: Cytotoxicity against human MDA-MB-468 cells after 48 hrs by SRB assay; settings: MDA-MB-468, 48 h; outline: as §2
[26] = Cytotoxicity against human leukemia cells assessed as growth inhibition after 48 hrs by SRB assay; settings: Leukemia cell
Outline: (§4)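 Values come from the NCI-60 five-dose panel (0.01–100 µM). The subpanel MID is the mean GI50 over the lines of that tumour subpanel. The selectivity ratio is the full-panel MID divided by the subpanel MID; 3–6 is rated moderate and >6 high.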

[27] = Cytotoxicity against human colon cancer cells assessed as growth inhibition after 48 hrs by SRB assay; settings: Cancer cell lines; outline: as §4
[28] = Cytotoxicity against human ovarian cancer cells assessed as growth inhibition after 48 hrs by SRB assay; settings: Cancer cell lines; outline: as §4
[29] = Cytotoxicity against human renal cancer cells assessed as growth inhibition after 48 hrs by SRB assay; settings: Cancer cell lines; outline: as §4
[30] = Cytotoxicity against human prostate cancer cells assessed as growth inhibition after 48 hrs by SRB assay; settings: Cancer cell lines; outline: as §4
[31] = Cytotoxicity against human breast cancer cells assessed as growth inhibition after 48 hrs by SRB assay; settings: Cancer cell lines; outline: as §4
[32] = read-out: LC50 (the source's name)

O=C1c2ccccc2C(=O)c2c1cc(Sc1cccc(Cl)c1)c1nsnc21
GI50 [1]: 2.41 µM | LC50 [1]: > 100 µM | TGI [1]: 7.27 µM | GI50 [2]: 1.42 µM | LC50 [2]: > 100 µM | TGI [2]: 6.32 µM | GI50 [3]: 2 µM | LC50 [3]: > 100 µM | TGI [3]: 8.09 µM | GI50 [4]: 18.6 µM | LC50 (concentration causing 50% net cell kill) [4]: 61.9 µM | TGI [4]: 33.9 µM | GI50 [5]: 4.29 µM | LC50 (concentration killing 50% of cells) [5]: 75.8 µM | TGI [5]: 18.9 µM | GI50 [6]: 0.44 µM | TGI [6]: 2.66 µM | CC50 [6, 32]: 16.3 µM | GI50 [7]: 2.71 µM | LC50 [7]: 47.1 µM | TGI [7]: 11.3 µM | GI50 [8]: 20.1 µM | LC50 [8]: 100 µM | TGI [8]: 66.7 µM | GI50 [9]: 8.64 µM | LC50 [9]: 47.1 µM | TGI [9]: 21.2 µM | GI50 [10]: 1.7 µM | LC50 [10]: 9.39 µM | TGI [10]: 4 µM | GI50 [11]: 0.54 µM | TGI [11]: 2.08 µM | CC50 [11, 32]: 5.73 µM | GI50 [12]: 1.98 µM | LC50 [12]: 6.85 µM | TGI [12]: 3.68 µM | GI50 [13]: 1.66 µM | LC50 [13]: 6.94 µM | TGI [13]: 3.39 µM | GI50 [14]: 1.53 µM | LC50 [14]: 7.24 µM | TGI [14]: 3.33 µM | GI50 [15]: 2.34 µM | LC50 [15]: 9.87 µM | TGI [15]: 4.81 µM | GI50 [16]: 1.93 µM | TGI [16]: 4.19 µM | CC50 [16, 32]: 9.09 µM | GI50 [17]: 0.31 µM | LC50 [17]: 6.71 µM | TGI [17]: 0.94 µM | GI50 [18]: 2.74 µM | LC50 [18]: 68.2 µM | TGI [18]: 6.08 µM | GI50 [19]: 0.59 µM | TGI [19]: 2.26 µM | CC50 [19, 32]: 6.81 µM | GI50 [20]: 0.5 µM | LC50 (concentration killing 50% of cells) [20]: > 100 µM | TGI [20]: 4.59 µM | GI50 [21]: 2.91 µM | LC50 (concentration killing 50% of cells) [21]: 31.1 µM | TGI [21]: 8.97 µM | GI50 [22]: 1.62 µM | LC50 [22]: 6.63 µM | TGI [22]: 3.27 µM | GI50 [23]: 1.97 µM | LC50 [23]: > 100 µM | TGI [23]: 6.55 µM | GI50 [24]: 3.27 µM | LC50 [24]: 40.3 µM | TGI [24]: 15.1 µM | GI50 [25]: 0.95 µM | LC50 [25]: 5.1 µM | TGI [25]: 2.23 µM | GI50 [26]: 1.59 µM | GI50 [27]: 10.5 µM | GI50 [28]: 1.52 µM | GI50 [29]: 3.81 µM | GI50 [30]: 2.27 µM | GI50 [31]: 1.52 µM
